Measurements published in ChEMBL document CHEMBL4382246, “Synthesis, biological evaluation, and molecular docking investigation of 3-amidoindoles as potent tubulin polymerization inhibitors” (Eur J Med Chem, 2019).

test system: MDA-MB-468; test: Cytotoxicity against human MDA-MB-468 cells after 72 hrs by MTT assay; format: functional, cell-based; settings: MDA-MB-468, 72 h
Method in brief: (§1)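 Lines kept in RPMI-1640 with 10% FBS. Cells were seeded at 2×10³ per well and allowed to attach for 24 h at 37 °C. Medium was then replaced with medium holding serial dilutions from 100 mM DMSO stocks, with 0.1% DMSO as negative control, for 72 h at 37 °C. […] IC50 was fitted from the concentration series as the mean ± SD of three independent experiments run in duplicate.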

| Structure (SMILES) | IC50 |
| --- | --- |
| COc1cc(C(=O)Nc2c(C(=O)c3ccccc3)[nH]c3ccccc23)cc(OC)c1OC | > 100 µM |
| COc1cc(C(=O)Nc2c(C(=O)c3ccc(C)cc3)[nH]c3cc(Cl)ccc23)cc(OC)c1OC | 5.79 µM |
| COc1ccc2c(NC(=O)c3cc(OC)c(OC)c(OC)c3)c(C(=O)c3ccccc3)[nH]c2c1 | > 100 µM |
| COc1cccc(C(=O)c2[nH]c3ccccc3c2NC(=O)c2cc(OC)c(OC)c(OC)c2)c1 | > 100 µM |
| COc1cc(C(=O)Nc2c(C(=O)c3ccco3)[nH]c3cc(Cl)ccc23)cc(OC)c1OC | > 100 µM |
| COc1cc(C(=O)Nc2c(C(=O)c3ccc(F)cc3)[nH]c3cc(C)ccc23)cc(OC)c1OC | 6.16 µM |
| COc1cc(C(=O)Nc2c(C(=O)c3ccc(-c4ccccc4)cc3)[nH]c3cc(C)ccc23)cc(OC)c1OC | > 100 µM |
| COc1cc(C(=O)Nc2c(C(=O)c3ccc(Cl)cc3)[nH]c3cc(C)ccc23)cc(OC)c1OC | 4.12 µM |

test system: T47D; test: Cytotoxicity against human T47D cells after 72 hrs by MTT assay; format: functional, cell-based; settings: not given; method in brief: as §1

| Structure (SMILES) | IC50 |
| --- | --- |
| COc1cc(C(=O)Nc2c(C(=O)c3ccccc3)[nH]c3ccccc23)cc(OC)c1OC | > 100 µM |
| COc1cc(C(=O)Nc2c(C(=O)c3ccc(C)cc3)[nH]c3cc(Cl)ccc23)cc(OC)c1OC | 16.6 µM |
| COc1ccc2c(NC(=O)c3cc(OC)c(OC)c(OC)c3)c(C(=O)c3ccccc3)[nH]c2c1 | > 100 µM |
| COc1cccc(C(=O)c2[nH]c3ccccc3c2NC(=O)c2cc(OC)c(OC)c(OC)c2)c1 | 53.4 µM |
| COc1cc(C(=O)Nc2c(C(=O)c3ccco3)[nH]c3cc(Cl)ccc23)cc(OC)c1OC | > 100 µM |
| COc1cc(C(=O)Nc2c(C(=O)c3ccc(F)cc3)[nH]c3cc(C)ccc23)cc(OC)c1OC | 5.72 µM |
| COc1cc(C(=O)Nc2c(C(=O)c3ccc(-c4ccccc4)cc3)[nH]c3cc(C)ccc23)cc(OC)c1OC | > 100 µM |
| COc1cc(C(=O)Nc2c(C(=O)c3ccc(Cl)cc3)[nH]c3cc(C)ccc23)cc(OC)c1OC | 6.25 µM |

test system: BT-549; test: Cytotoxicity against human BT549 cells after 72 hrs by MTT assay; format: functional, cell-based; settings: BT-549, 72 h; method in brief: as §1

| Structure (SMILES) | IC50 |
| --- | --- |
| COc1cc(C(=O)Nc2c(C(=O)c3ccccc3)[nH]c3ccccc23)cc(OC)c1OC | > 100 µM |
| COc1cc(C(=O)Nc2c(C(=O)c3ccc(C)cc3)[nH]c3cc(Cl)ccc23)cc(OC)c1OC | 25.1 µM |
| COc1ccc2c(NC(=O)c3cc(OC)c(OC)c(OC)c3)c(C(=O)c3ccccc3)[nH]c2c1 | > 100 µM |
| COc1cccc(C(=O)c2[nH]c3ccccc3c2NC(=O)c2cc(OC)c(OC)c(OC)c2)c1 | 65.5 µM |
| COc1cc(C(=O)Nc2c(C(=O)c3ccco3)[nH]c3cc(Cl)ccc23)cc(OC)c1OC | > 100 µM |
| COc1cc(C(=O)Nc2c(C(=O)c3ccc(F)cc3)[nH]c3cc(C)ccc23)cc(OC)c1OC | 8.66 µM |
| COc1cc(C(=O)Nc2c(C(=O)c3ccc(-c4ccccc4)cc3)[nH]c3cc(C)ccc23)cc(OC)c1OC | > 100 µM |
| COc1cc(C(=O)Nc2c(C(=O)c3ccc(Cl)cc3)[nH]c3cc(C)ccc23)cc(OC)c1OC | 4.81 µM |

target: Tubulin (Sus scrofa) (UniProt P02554+P02550); test: Inhibition of pig brain tubulin polymerization at 10 uM by spectrophotometric analysis relative to control; settings: not given
Method in brief: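 Tubulin polymerization inhibition was measured with compounds at a final concentration of 10 µM.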

Sequence of Tubulin (Sus scrofa) (P02550 whole entry, looked up): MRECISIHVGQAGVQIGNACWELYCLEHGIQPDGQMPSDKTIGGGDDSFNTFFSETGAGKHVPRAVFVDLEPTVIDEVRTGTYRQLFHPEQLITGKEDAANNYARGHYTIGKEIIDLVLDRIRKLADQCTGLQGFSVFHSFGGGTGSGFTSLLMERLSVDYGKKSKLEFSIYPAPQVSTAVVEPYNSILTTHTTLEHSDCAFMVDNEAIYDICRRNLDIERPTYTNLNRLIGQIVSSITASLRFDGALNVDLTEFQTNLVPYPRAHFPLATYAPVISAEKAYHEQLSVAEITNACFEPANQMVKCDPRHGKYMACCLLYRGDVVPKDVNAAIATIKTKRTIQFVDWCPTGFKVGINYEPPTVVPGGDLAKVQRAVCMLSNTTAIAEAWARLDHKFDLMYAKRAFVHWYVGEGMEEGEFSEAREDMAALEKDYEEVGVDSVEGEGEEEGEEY
Sequence of Tubulin (Sus scrofa) (P02554 whole entry, looked up): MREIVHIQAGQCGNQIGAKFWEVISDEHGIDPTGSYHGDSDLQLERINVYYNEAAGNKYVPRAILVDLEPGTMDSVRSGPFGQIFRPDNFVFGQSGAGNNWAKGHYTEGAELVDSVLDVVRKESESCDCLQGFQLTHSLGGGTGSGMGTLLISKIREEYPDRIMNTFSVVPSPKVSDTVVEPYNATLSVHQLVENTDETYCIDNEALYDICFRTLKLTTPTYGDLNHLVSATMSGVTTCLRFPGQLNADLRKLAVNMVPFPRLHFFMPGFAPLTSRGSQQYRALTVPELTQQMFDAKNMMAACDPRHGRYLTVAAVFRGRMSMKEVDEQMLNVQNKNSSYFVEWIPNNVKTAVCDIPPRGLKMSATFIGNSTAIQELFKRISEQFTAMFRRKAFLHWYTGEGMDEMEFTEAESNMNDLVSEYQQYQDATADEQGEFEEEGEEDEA

| Structure (SMILES) | inhibition |
| --- | --- |
| COc1cc(C(=O)Nc2c(C(=O)c3ccc(C)cc3)[nH]c3cc(Cl)ccc23)cc(OC)c1OC | 36% |
| COc1cc(C(=O)Nc2c(C(=O)c3ccc(F)cc3)[nH]c3cc(C)ccc23)cc(OC)c1OC | 17% |
| COc1cc(C(=O)Nc2c(C(=O)c3ccc(Cl)cc3)[nH]c3cc(C)ccc23)cc(OC)c1OC | 15% |

test system: MCF7; test: Cytotoxicity against human MCF7 cells after 72 hrs by MTT assay; format: functional, cell-based; settings: MCF7, 72 h; method in brief: as §1

| Structure (SMILES) | IC50 |
| --- | --- |
| COc1cc(C(=O)Nc2c(C(=O)c3ccccc3)[nH]c3ccccc23)cc(OC)c1OC | > 100 µM |
| COc1cc(C(=O)Nc2c(C(=O)c3ccc(C)cc3)[nH]c3cc(Cl)ccc23)cc(OC)c1OC | 34.3 µM |
| COc1ccc2c(NC(=O)c3cc(OC)c(OC)c(OC)c3)c(C(=O)c3ccccc3)[nH]c2c1 | > 100 µM |
| COc1cccc(C(=O)c2[nH]c3ccccc3c2NC(=O)c2cc(OC)c(OC)c(OC)c2)c1 | > 100 µM |
| COc1cc(C(=O)Nc2c(C(=O)c3ccco3)[nH]c3cc(Cl)ccc23)cc(OC)c1OC | > 100 µM |
| COc1cc(C(=O)Nc2c(C(=O)c3ccc(F)cc3)[nH]c3cc(C)ccc23)cc(OC)c1OC | 8.89 µM |
| COc1cc(C(=O)Nc2c(C(=O)c3ccc(-c4ccccc4)cc3)[nH]c3cc(C)ccc23)cc(OC)c1OC | > 100 µM |
| COc1cc(C(=O)Nc2c(C(=O)c3ccc(Cl)cc3)[nH]c3cc(C)ccc23)cc(OC)c1OC | 3.85 µM |

test system: MDA-MB-231; test: Cytotoxicity against human MDA-MB-231 cells after 72 hrs by MTT assay; format: functional, cell-based; settings: MDA-MB-231, 72 h; method in brief: as §1

| Structure (SMILES) | IC50 |
| --- | --- |
| COc1cc(C(=O)Nc2c(C(=O)c3ccccc3)[nH]c3ccccc23)cc(OC)c1OC | 17.2 µM |
| COc1cc(C(=O)Nc2c(C(=O)c3ccc(C)cc3)[nH]c3cc(Cl)ccc23)cc(OC)c1OC | 33.6 µM |
| COc1ccc2c(NC(=O)c3cc(OC)c(OC)c(OC)c3)c(C(=O)c3ccccc3)[nH]c2c1 | > 100 µM |
| COc1cccc(C(=O)c2[nH]c3ccccc3c2NC(=O)c2cc(OC)c(OC)c(OC)c2)c1 | > 100 µM |
| COc1cc(C(=O)Nc2c(C(=O)c3ccco3)[nH]c3cc(Cl)ccc23)cc(OC)c1OC | > 100 µM |
| COc1cc(C(=O)Nc2c(C(=O)c3ccc(F)cc3)[nH]c3cc(C)ccc23)cc(OC)c1OC | 5.17 µM |
| COc1cc(C(=O)Nc2c(C(=O)c3ccc(-c4ccccc4)cc3)[nH]c3cc(C)ccc23)cc(OC)c1OC | 18.2 µM |
| COc1cc(C(=O)Nc2c(C(=O)c3ccc(Cl)cc3)[nH]c3cc(C)ccc23)cc(OC)c1OC | 3.22 µM |

test system: Hs-578T; test: Cytotoxicity against human Hs578T cells after 72 hrs by MTT assay; format: functional, cell-based; settings: not given; method in brief: as §1

| Structure (SMILES) | IC50 |
| --- | --- |
| COc1cc(C(=O)Nc2c(C(=O)c3ccccc3)[nH]c3ccccc23)cc(OC)c1OC | > 100 µM |
| COc1cc(C(=O)Nc2c(C(=O)c3ccc(C)cc3)[nH]c3cc(Cl)ccc23)cc(OC)c1OC | 14.2 µM |
| COc1ccc2c(NC(=O)c3cc(OC)c(OC)c(OC)c3)c(C(=O)c3ccccc3)[nH]c2c1 | > 100 µM |
| COc1cccc(C(=O)c2[nH]c3ccccc3c2NC(=O)c2cc(OC)c(OC)c(OC)c2)c1 | 9.06 µM |
| COc1cc(C(=O)Nc2c(C(=O)c3ccco3)[nH]c3cc(Cl)ccc23)cc(OC)c1OC | > 100 µM |
| COc1cc(C(=O)Nc2c(C(=O)c3ccc(F)cc3)[nH]c3cc(C)ccc23)cc(OC)c1OC | 8.95 µM |
| COc1cc(C(=O)Nc2c(C(=O)c3ccc(-c4ccccc4)cc3)[nH]c3cc(C)ccc23)cc(OC)c1OC | > 100 µM |
| COc1cc(C(=O)Nc2c(C(=O)c3ccc(Cl)cc3)[nH]c3cc(C)ccc23)cc(OC)c1OC | 3.59 µM |
